ChEMBL document CHEMBL3352265, “Potentially bioactive organotin(IV) compounds: synthesis, characterization, in vitro bioactivities and interaction with SS-DNA” (Eur J Med Chem, 2014)
Active and inactive are the calls of the source. The calls are words filed in the database; no cut-off is given here.

How the values were obtained:
[1] = system: Escherichia coli; test: Induction of Escherichia coli pBR322 DNA damage assessed as open circular form at 100 ug/ml after 60 mins by gel electrophoresis
[2] = system: Staphylococcus aureus; test: Antibacterial activity against Staphylococcus aureus ATCC 6538 at 40 mg/mL after 24 hrs by disc diffusion method; format: functional
Method in brief: (§1)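 Disc diffusion. Strains grown in nutrient broth at 37 °C for 24 h. 1% culture (about 10^6 CFU/mL) mixed into nutrient agar at 45 °C and poured. 4 mm paper discs received compound at 40 mg/mL stock in DMSO; final concentrations tested were […]. DMSO served as negative control, roxithromycin and cefixime as positive controls. Triplicate plates incubated at 37 °C for 24 h. Complete-inhibition zone diameter (mm) recorded as the mean of 3.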

[3] = system: Agrobacterium tumefaciens; test: Antitumor activity against Agrobacterium tumefaciens -induced tumor at 100 ug/ml after 21 days by potato disc bioassay technique; format: functional
Method in brief: (§2)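 Potato disc assay with 48 h culture of A. tumefaciens At-10. Inoculum contained compound at […]. Red-skinned potatoes sterilized in 0.1% HgCl2; 8 mm × 4 mm discs placed ten per 1.5% agar plate, […] each. Incubated at 28 °C in the dark for 21 days, in triplicate. Discs stained with Lugol's and tumors counted. Percent inhibition calculated against the negative control.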

[4] = system: Artemia salina; test: Cytotoxicity in brine shrimp assessed as mortality after 24 hrs; format: functional
[5] = system: Escherichia coli; test: Induction of Escherichia coli pBR322 DNA damage assessed as open circular form at 1 ug/ml after 60 mins by gel electrophoresis
[6] = system: Escherichia coli; test: Induction of Escherichia coli pBR322 DNA damage assessed as open circular form at 1000 ug/ml after 60 mins by gel electrophoresis
[7] = system: Aspergillus flavus; test: Antifungal activity against Aspergillus flavus FCBP 0064 at 40 mg/mL after 7 days by disc diffusion method; format: functional
Method in brief: (§3)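 Disc diffusion on SDA. Fungi cultured at 28 °C for 24 h. 4 mm discs received compound at 40 mg/mL stock in DMSO. DMSO served as negative control, terbinafine as positive control. Plates incubated at 28 °C for 7 days. Growth diameter (mm) measured and inhibition calculated against the negative control. MIC taken as the lowest concentration with no growth.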

[8] = system: Bordetella bronchiseptica; test: Antibacterial activity against Bordetella bronchiseptica ATCC 4617 after 18 hrs by microdilution method; format: functional
Method in brief: (§4)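 Broth microdilution. Twofold dilutions in culture broth at […]. Each well inoculated with bacterial suspension (10^8 CFU/mL, about 10^5 CFU/well). Sterility control and growth control (broth plus DMSO) included. Incubated at 36 °C for 18 h, in triplicate. MIC taken as the lowest concentration inhibiting growth, given in micrograms per mL.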

[9] = system: Aspergillus niger; test: Antifungal activity against Aspergillus niger FCBP 0198 at 40 mg/mL after 7 days by disc diffusion method; format: functional; method in brief: as §3
[10] = system: Escherichia coli; test: Antibacterial activity against Escherichia coli ATCC 15224 at 40 mg/mL after 24 hrs by disc diffusion method; format: functional; method in brief: as §1
[11] = system: Aspergillus fumigatus; test: Antifungal activity against Aspergillus fumigatus FCBP 66 after 7 days by disc diffusion method; format: functional, organism-based; method in brief: as §3
[12] = system: Bordetella bronchiseptica; test: Antibacterial activity against Bordetella bronchiseptica ATCC 4617 at 40 mg/mL after 24 hrs by disc diffusion method; format: functional; method in brief: as §1
[13] = system: Klebsiella aerogenes; test: Antibacterial activity against Enterobacter aerogenes ATCC 13048 after 18 hrs by microdilution method; format: functional, organism-based; method in brief: as §4
[14] = system: Escherichia coli; test: Induction of Escherichia coli pBR322 DNA damage assessed as open circular form at 10 ug/ml after 60 mins by gel electrophoresis
[15] = system: Aspergillus niger; test: Antifungal activity against Aspergillus niger FCBP 0198 after 7 days by disc diffusion method; format: functional, organism-based; method in brief: as §3
[16] = system: Aspergillus flavus; test: Antifungal activity against Aspergillus flavus FCBP 0064 after 7 days by disc diffusion method; format: functional, organism-based; method in brief: as §3
[17] = system: Salmonella typhimurium; test: Antibacterial activity against Salmonella typhimurium ATCC 14028 after 18 hrs by microdilution method; format: functional; details: Salmonella enterica subsp. enterica serovar Typhimurium; method in brief: as §4
[18] = system: Escherichia coli; test: Antibacterial activity against Escherichia coli ATCC 15224 after 18 hrs by microdilution method; format: functional; method in brief: as §4
[19] = system: Salmonella typhimurium; test: Antibacterial activity against Salmonella typhimurium ATCC 14028 at 40 mg/mL after 24 hrs by disc diffusion method; format: functional; details: Salmonella enterica subsp. enterica serovar Typhimurium; method in brief: as §1
[20] = system: Mucor; test: Antifungal activity against Mucor FCBP 0400 at 40 mg/mL after 7 days by disc diffusion method; format: functional; method in brief: as §3
[21] = system: Bacillus spizizenii; test: Antibacterial activity against Bacillus subtilis ATCC 6633 after 18 hrs by microdilution method; format: functional; method in brief: as §4
[22] = system: Klebsiella aerogenes; test: Antibacterial activity against Enterobacter aerogenes ATCC 13048 at 40 mg/mL after 24 hrs by disc diffusion method; format: functional; method in brief: as §1
[23] = system: Bacillus spizizenii; test: Antibacterial activity against Bacillus subtilis ATCC 6633 at 40 mg/mL after 24 hrs by disc diffusion method; format: functional; method in brief: as §1
[24] = system: Agrobacterium tumefaciens; test: Antitumor activity against Agrobacterium tumefaciens -induced tumor at 1000 ug/ml after 21 days by potato disc bioassay technique; format: functional; method in brief: as §2
[25] = system: Agrobacterium tumefaciens; test: Antitumor activity against Agrobacterium tumefaciens -induced tumor at 10 ug/ml after 21 days by potato disc bioassay technique; format: functional; method in brief: as §2
[26] = system: Aspergillus fumigatus; test: Antifungal activity against Aspergillus fumigatus FCBP 66 at 40 mg/mL after 7 days by disc diffusion method; format: functional; method in brief: as §3
[27] = system: Mucor; test: Antifungal activity against Mucor FCBP 0400 at 40 mg/mL by disc diffusion method; format: functional, organism-based; method in brief: as §3
[28] = system: Staphylococcus aureus; test: Antibacterial activity against Staphylococcus aureus ATCC 6538 after 18 hrs by microdilution method; format: functional; method in brief: as §4

Row | Substance | Activity [1] | inhibition zone (IZ) [2] [mm] | Activity [3] [%] | LD50 [4] [µg/mL] | Activity [5] | Activity [6] | inhibition zone (IZ) [7] [mm] | MIC [8] [µg/mL] | inhibition zone (IZ) [9] [mm] | inhibition zone (IZ) [10] [mm] | MIC [11] [µg/mL] | inhibition zone (IZ) [12] [mm] | Activity [14] | MIC [15] [µg/mL] | inhibition zone (IZ) [19] [mm] | inhibition zone (IZ) [20] [mm] | inhibition zone (IZ) [22] [mm] | inhibition zone (IZ) [23] [mm] | Activity [24] [%] | Activity [25] [%] | further results
1 | N-[(2-methoxyphenyl)]-4-oxo-4-[(tributylstannyl)oxy]butanamide | inactive | 12 | 72.4 | 0.433 | inactive | inactive | 32 | 100 | 40 | 0 | 3.12 | 12 | inactive | 1.56 | 0 | 20 | 18 | 19 | 87.8 | 52.3 | MIC [13]: 100 µg/mL; MIC [16]: 3.12 µg/mL; MIC [17]: 100 µg/mL; MIC [18]: 150 µg/mL; MIC [21]: 50 µg/mL; inhibition zone (IZ) [26]: 32 mm; MIC [27]: 3.12 µg/mL; MIC [28]: 150 µg/mL
2 | Di-tert-butylstannanediyl bis[4-(2-methoxyphenylamino)-4-oxobutanoate] | Active | 17 | 71.5 | 3.11 | Active | Active | 20 | 12.5 | 24 | 24 | 100 | 30 | Active | 100 | 26 | 14 | 40 | 40 | 92.4 | 53.4 | MIC [13]: 6.25 µg/mL; MIC [16]: 100 µg/mL; MIC [17]: 6.25 µg/mL; MIC [18]: 12.5 µg/mL; MIC [21]: 12.5 µg/mL; inhibition zone (IZ) [26]: 18 mm; MIC [27]: 100 µg/mL; MIC [28]: 12.5 µg/mL
3 | N-[(2-methoxyphenyl)]-4-oxo-4-[(tribenzylstannyl)oxy]butanamide | Active | 17 | 62 | 0.793 | Active | Active | 12 | 100 | 15 | 16 | 150 | 13 | Active | 150 | 15 | 12 | 13 | 13 | 76.1 | 20.3 | MIC [13]: 150 µg/mL; MIC [16]: 200 µg/mL; MIC [17]: 200 µg/mL; MIC [18]: 50 µg/mL; MIC [21]: 200 µg/mL; inhibition zone (IZ) [26]: 15 mm; MIC [27]: 200 µg/mL; MIC [28]: 100 µg/mL
4 | Diphenylstannanediyl bis(4-(2-methoxyphenylamino)-4-oxobutanoate | Active | 16 | 62.2 | 0.403 | Active | Active | 26 | 200 | 30 | 14 | 6.25 | 11 | Active | 1.56 | 0 | 22 | 15 | 17 | 85.3 | 43.9 | MIC [13]: 150 µg/mL; MIC [16]: 6.25 µg/mL; MIC [18]: 25 µg/mL; MIC [21]: 100 µg/mL; inhibition zone (IZ) [26]: 32 mm; MIC [27]: 6.25 µg/mL; MIC [28]: 100 µg/mL
5 | N-[(2-methoxyphenyl)]-4-oxo-4-[(triethylstannyl)oxy]butanamide | Active | 28 | 70.3 | 0.881 | Active | Active | 46 | 6.25 | 48 | 34 | 0.78 | 38 | Active | 0.78 | 26 | 34 | 22 | 36 | 84.1 | 48.3 | MIC [13]: 6.25 µg/mL; MIC [16]: 0.78 µg/mL; MIC [17]: 6.25 µg/mL; MIC [18]: 6.25 µg/mL; MIC [21]: 6.25 µg/mL; MIC [27]: 0.78 µg/mL; MIC [28]: 50 µg/mL
6 | N-[(2-methoxyphenyl)]-4-oxo-4-[(triphenylstannyl)oxy]butanamide | Active | 0 | 54.9 | 0.793 | Active | Active | 26 | 12.5 | 40 | 0 | 6.25 | 32 | Active | 3.12 | 0 | 23 | 11 | 0 | 77.5 | 32.2 | MIC [13]: 25 µg/mL; MIC [16]: 6.25 µg/mL; inhibition zone (IZ) [26]: 28 mm; MIC [27]: 6.25 µg/mL
7 | Dibutylstannanediyl bis(4-(2-methoxyphenylamino)-4-oxobutanoate) | inactive | 14 | 65.5 | 0.611 | inactive | inactive | 0 | 50 | 14 | 17 | 200 | 20 | inactive | 150 | 17 | 0 | 27 | 22 | 88.3 | 50.2 | MIC [13]: 25 µg/mL; MIC [17]: 50 µg/mL; MIC [18]: 50 µg/mL; MIC [21]: 50 µg/mL; inhibition zone (IZ) [26]: 12 mm; MIC [28]: 100 µg/mL
8 | N-[(2-methoxyphenyl)]-4-oxo-4-[(tricyclohexylstannyl)oxy]butanamide | inactive | 0 | 57.4 | 0.493 | inactive | inactive | 18 | – | 0 | 9 | 150 | 0 | inactive | 200 | 8 | 18 | 0 | 0 | 80.9 | 36.5 | MIC [16]: 150 µg/mL; MIC [17]: 200 µg/mL; MIC [18]: 200 µg/mL; inhibition zone (IZ) [26]: 16 mm; MIC [27]: 150 µg/mL
